ChEMBL document CHEMBL1155549, “Sialic acid-mimic peptides as hemagglutinin inhibitors for anti-influenza therapy” (J Med Chem, 2010)
The source made the active and inactive calls. No cut-off for these calls is given here. Where a SMILES comes first, the peptide text is derived from it. The star is where a group is joined. Biotin = O=C1N[C@H]2[C@H](CS[C@H]2CCCCC(=O)*)N1

Assays:
[1] = (§1) Binding affinity to Influenza A virus (A/New Caledonia/20/1999 (H1N1)) hemagglutininin by avidin-biotin peroxidase complex method
Outline: (§2)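 HA was coated at 70 μg/mL overnight at 4 °C and blocked with 1% BSA/PBS. C-terminally biotinylated peptides (5-400 μM) were added for 2 h. After PBS washes, peroxidase-streptavidin was added for 1 h, and o-phenylenediamine colour was read as ΔA at 492 nm, in triplicate. Kd came from a Scatchard plot over 20-200 μM peptide.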

[2] = test system: Influenza A virus (A/Wuhan/359/1995(H3N2)); assay: Binding affinity to Influenza A virus (A/Wuhan/359/1995 (H3N2)) hemagglutininin by scintillation proximity assay
[3] = (§3) Binding affinity to Influenza A virus (A/Wyoming/03/2003 (H3N2)) hemagglutininin by avidin-biotin peroxidase complex method; outline: as §2
[4] = test system: Influenza A virus (A/New Caledonia/20/1999(H1N1)); assay: as §1; outline: as §2
[5] = test system: Influenza A virus (A/Wyoming/03/2003(H3N2)); assay: as §3; outline: as §2

Question: Which Kd [1] does the source give for H-ARLPRTMVHPKPAQP-NH2 here?
Answer: 31 µM

Question: And the Activity [2]?
Answer: Dose-dependent effect

Question: What about the Kd [3] of the same molecule?
Answer: 22 µM

Question: With `CSCC[C@H](NC(=O)[C@@H](NC(=O)[C@@H]1CCCN1C(=O)[C@H](CO)NC(=O)[C@H](CC(C)C)NC(=O)[C@H](CCCNC(=N)N)NC(=O)[C@@H](C)N)[C@@H](C)O)C(=O)N[C@H](C(=O)N[C@@H](Cc1cnc[nH]1)C(=O)N1CCC[C@H]1C(=O)N[C@@H](CC(N)=O)C(=O)NCC(=O)N[C@@H](C)C(=O)N[C@@H](CCC(N)=O)C(=O)N1CCC[C@H]1C(=O)O)C(C)C` as the molecule, how does the Activity [2] read?
Answer: Active

Question: For `CSCC[C@H](NC(=O)[C@@H](NC(=O)[C@H](CCCNC(=N)N)NC(=O)[C@@H]1CCCN1C(=O)[C@H](CC(C)C)NC(=O)[C@H](CCCNC(=N)N)NC(=O)[C@H](C)N)[C@@H](C)O)C(=O)N[C@H](C(=O)N[C@@H](Cc1cnc[nH]1)C(=O)N1CCC[C@H]1C(=O)N[C@@H](C)C(=O)N1CCC[C@H]1C(=O)N[C@@H](C)C(=O)N[C@@H](CCC(N)=O)C(=O)N1CCC[C@H]1C(=O)N[C@@H](CCCCNC(=O)CCCC[C@@H]1SC[C@@H]2NC(=O)N[C@@H]21)C(N)=O)C(C)C` (H-ARLPRTMVHPAPAQPK(Biotin)-NH2), which Activity [4] is on record?
Answer: inactive

Question: And the Activity [5]?
Answer: inactive

Question: With `CSCC[C@H](NC(=O)[C@@H](NC(=O)[C@H](CCCNC(=N)N)NC(=O)[C@@H]1CCCN1C(=O)[C@H](C)NC(=O)[C@H](CCCNC(=N)N)NC(=O)[C@H](C)N)[C@@H](C)O)C(=O)N[C@H](C(=O)N[C@@H](Cc1cnc[nH]1)C(=O)N1CCC[C@H]1C(=O)N[C@@H](CCCCN)C(=O)N1CCC[C@H]1C(=O)N[C@@H](C)C(=O)N[C@@H](CCC(N)=O)C(=O)N1CCC[C@H]1C(=O)N[C@@H](CCCCNC(=O)CCCC[C@@H]1SC[C@@H]2NC(=O)N[C@@H]21)C(N)=O)C(C)C` (H-ARAPRTMVHPKPAQPK(Biotin)-NH2) as the molecule, how does the Activity [4] read?
Answer: inactive

Question: And the Activity [5]?
Answer: inactive
